Key:
Assay type in all cases: functional
Spodoptera litura [1] = assay: Toxicity in third-instar larvae of tobacco caterpillar Spodoptera litura assessed as mortality at 4 ug/insect measured after 4 to 28 days by topical bioassay
Spodoptera litura [2] = assay: Antifeedant activity against third-instar larvae of tobacco caterpillar Spodoptera litura in compound treated fresh castor leaves assessed as consumption at 28 +/- 2 degC, relative humidity 65 +/- 5 measured after 6 to 24 hr
Method in brief: (§1)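 No-choice leaf-disk test on castor leaf discs; control discs got solvent only. Prestarved third instar larvae reared on fresh castor leaves at 28 ± 2 °C, RH 65 ± 5, 16:8 light/dark. Consumed area tracked at 6, 12 and 24 h and measured with a leaf area meter. Antifeedant index = (C − T)/(C + T) × 100. 10 sets per concentration, each test run in triplicate; mean ± SD.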

Achaea janata [3] = assay: Antifeedant activity against third instar larvae of Achaea janata in compound treated fresh castor leaves assessed as consumption at 28 +/- 2 degC, relative humidity 65 +/- 5 measured after 6 to 24 hr; method in brief: as §1
Achaea janata [4] = assay: Toxicity in third instar larvae of Achaea janata assessed as mortality at 4 ug/insect measured after 4 to 28 days by topical bioassay
Achaea janata [5] = assay: Toxicity in third instar larvae of Achaea janata assessed as mortality at 1 ug/insect measured after 4 to 28 days by topical bioassay
Spodoptera litura [6] = assay: Toxicity in third-instar larvae of tobacco caterpillar Spodoptera litura assessed as mortality at 1 ug/insect measured after 4 to 28 days by topical bioassay
Achaea janata [7] = assay: Antifeedant activity against third instar larvae of Achaea janata in compound treated fresh castor leaves assessed as consumption at 0.1% measured after 6 to 24 hr; method in brief: as §1
Spodoptera litura [8] = assay: Antifeedant activity against third-instar larvae of tobacco caterpillar Spodoptera litura in compound treated fresh castor leaves assessed as consumption at 0.1% measured after 6 to 24 hr; method in brief: as §1

Row | SMILES | mortality (Spodoptera litura [1]) [%] | Antifeedant EC50 (leaf-consumption) (Spodoptera litura [2]) [microg/cm2] | antifeedant EC50 (Achaea janata [3]) [microg/cm2] | mortality (Achaea janata [4]) [%] | mortality (Achaea janata [5]) [%] | mortality (Spodoptera litura [6]) [%] | Activity (Achaea janata [7]) [%] | Activity (Spodoptera litura [8]) [%]
1 | COc1cccc2c1C(=O)C(NCCOC(=O)[C@H](CC(C)C)NC(C)=O)=C(C)C2=O | 74.2 | 466.28 | >500 | <20 |  |  |  | 
2 | COc1cccc2c1C(=O)C(NCCOC(=O)[C@H](Cc1ccccc1)NC(C)=O)=C(C)C2=O | <20 | 105.93 | 51.96 | 23.4 |  |  |  | 
3 | COc1cccc2c1C(=O)C(NCCOC(=O)[C@@H](NC(C)=O)C(C)C)=C(C)C2=O | 84.5 | >500 | 104.59 | 32.6 |  |  |  | 
4 | COc1cccc2c1C(=O)C(NCCOC(=O)[C@H](Cc1ccc(O)cc1)NC(C)=O)=C(C)C2=O | <20 | 461 | 199.45 | 24.6 |  |  |  | 
5 | COc1cccc2c1C(=O)C(NCCOC(=O)CCCNC(C)=O)=C(C)C2=O | <20 | 247.59 | >500 | <20 |  |  |  | 
6 | COc1cccc2c1C(=O)C(NCCOC(=O)c1ccc(NC(C)=O)cc1)=C(C)C2=O | 63.8 | 117.25 | 268.88 | <20 |  |  |  | 
7 | COc1cccc2c1C(=O)C(NCCOC(=O)CNC(C)=O)=C(C)C2=O | <20 | 36.87 | 69.51 | 100 |  |  |  | 
8 | COc1cccc2c1C(=O)C(NCCOC(=O)[C@H](C)NC(C)=O)=C(C)C2=O | <20 | >500 | 340.63 | <20 |  |  |  | 
9 | COc1cccc2c1C(=O)C(NCCOC(=O)[C@H](CS)NC(C)=O)=C(C)C2=O | 100 | >500 | >500 | <20 |  |  |  | 
10 | COc1cccc2c1C(=O)C(NCCOC(=O)[C@H](CCSC)NC(C)=O)=C(C)C2=O | <20 | 48.47 | 37.37 | 100 |  |  |  | 
11 | CC[C@H](C)[C@H](NC(C)=O)C(=O)OCCNC1=C(C)C(=O)c2cccc(OC)c2C1=O | <20 | >500 | 292 | <20 |  |  |  | 
12 | C/C=C(\C)C(=O)O[C@H]1C[C@@H](OC(C)=O)[C@@]2(C(=O)OC)CO[C@H]3[C@@H](O)[C@@](C)([C@]45O[C@@]4(C)[C@@H]4C[C@H]5O[C@@H]5OC=C[C@@]54O)[C@H]4[C@]1(CO[C@]4(O)C(=O)OC)[C@@H]32 [AZADIRACHTIN A] |  |  |  |  | 93.6 | 84 |  | 
13 | CC1=CC(=O)c2c(O)cccc2C1=O [PLUMBAGIN] | <20 |  |  | <20 |  |  | 35.69 | 26

Source: ChEMBL document CHEMBL3045703, “Synthesis and insect antifeedant activity of plumbagin derivatives with the amino acid moiety” (2009)
